The record followed here is ChEMBL document CHEMBL2203235, “Optimization of a natural product-based class of γ-secretase modulators” (J Med Chem, 2012).

One series has as its system Liver microsomes. Description: Metabolic stability in human liver microsomes at 1 uM after 60 mins by LC/MS/MS analysis. As to conditions: 1 h.
A short description of series [1]: Ratio of drug uptake in brain to plasma in P-gp knockout mouse at 10 mg/kg, ip at 6 hrs. The class given is ADME, organism-based. The arrangement: dose 10 mg/kg, route intraperitoneal. As to conditions: brain and plasma, read-out: BPR. The method in brief:
(§1)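 Dosing was 10 mg/kg IP in MDR1 (P-gp) knockout mice and, identically, in wild-type FVB mice. Brain and plasma levels were taken 6 h after dosing to give a brain-to-plasma ratio.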

Series [2] can be described thus: Drug uptake in CD1 mouse brain at 1 mg/kg, iv at 6 hrs.
The nature of series [3]: Plasma concentration in CD1 mouse at 1 mg/kg, iv at 6 hrs.
The nature of series [4]: Ratio of drug uptake in brain to plasma in CD1 mouse at 1 mg/kg, iv at 6 hrs. As to conditions: brain and plasma.
The nature of series [5]: Modulation of gamma secretase in CHO-2B7 cells assessed as reduction in amyloid beta 42 level after 5 hrs by MSD ELISA. Conditions: Cricetulus griseus, CHO-2B7, 5 h. The class given is cell-based.
The nature of series [6]: Modulation of gamma secretase in CHO-2B7 cells assessed as reduction in amyloid beta 40 level after 5 hrs by MSD ELISA. The class given is cell-based. Conditions: Cricetulus griseus, CHO-2B7, 5 h.
A short description of series [7]: Ratio of drug uptake in brain to plasma in FVB mouse at 10 mg/kg, ip at 6 hrs. The arrangement: dose 10 mg/kg, route intraperitoneal. Conditions: brain and plasma, read-out: BPR. The class given is ADME, organism-based. In a few lines:
as §1

Series [8] can be described thus: in vivo. As to conditions: CD1, mouse, po, 30 mg/kg.
Series [9] deals with CHO. Description: Modulation of gamma secretase in CHO cells expressing human APP assessed as amyloid beta (1 to 40) level at 3 uM after 6 hrs by LC/MS/MS analysis (reference value: 10.2 ng). The class given is cell-based. Conditions: Cricetulus griseus. In a few lines: (§2)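 Cells were treated at 3 μM or 2 μM. Secreted Aβ peptides (Aβ37, 38, 39, 40, 42) were quantified by immunoprecipitation followed by LC/MS/MS. Changes are expressed relative to vehicle-treated cells.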

The test system of series [10] is CHO. Description: Modulation of gamma secretase in CHO cells expressing human APP assessed as reduction amyloid beta (1 to 38) level at 3 uM after 6 hrs by LC/MS/MS analysis relative to control. Format: cell-based. As to conditions: Cricetulus griseus. The arrangement: scale not given: the % may be the effect or the level left. The method in brief:
as §2

For series [11], the system named is CHO. Kind of series: Modulation of gamma secretase in CHO cells expressing human APP assessed as increase in amyloid beta (1 to 37) level at 3 uM after 6 hrs by LC/MS/MS analysis relative to control. The class given is cell-based. As to conditions: Cricetulus griseus. In a few lines: as §2
The nature of series [12]: Drug uptake in CD1 mouse brain at 100 mg/kg, ip at 6 hrs. The class given is ADME, organism-based. The arrangement: dose 100 mg/kg, route intraperitoneal. Conditions: read-out: Drug uptake. In a few lines: (§3)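 CD-1 mice received a single IP or PO dose (n = 12 per group) and were sampled at 6 h. Plasma and brain drug concentrations were measured in μM. Aβ42, Aβ40 and Aβ38 in brain homogenate are expressed as percent lowering versus vehicle. Statistical significance was assessed against vehicle.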

The subject of series [13] is CHO. Kind of series: Modulation of gamma secretase in CHO cells expressing human APP assessed as increase in amyloid beta (1 to 39) level at 3 uM after 6 hrs by LC/MS/MS analysis relative to control. As to conditions: Cricetulus griseus. The class given is cell-based. In a few lines:
as §2

The test system of a further series is SUP-T1. Kind of series: Inhibition of notch-mediated NICD release in human SUP-T1 cells at 4 uM after 18 hrs by immunoblotting assay. Format: cell-based.
In series [14] the test system is Mus musculus. Kind of series: Antialzheimer activity in CD1 mouse assessed as reduction in amyloid beta 42 level at 30 mg/kg, ip at 6 hrs relative to vehicle-treated control. Format: functional. The arrangement: scale not given: the % may be the effect or the level left. Conditions: route intraperitoneal. The method in brief: as §3
Series [15] in a line: Plasma concentration in CD1 mouse at 30 mg/kg, ip at 6 hrs. The class given is ADME, organism-based. The arrangement: dose 30 mg/kg, route intraperitoneal. In a few lines:
as §3

Series [16] can be described thus: Ratio of drug uptake in brain to plasma in CD1 mouse at 30 mg/kg, po at 6 hrs. Conditions: brain and plasma.
In series [17] the test system is Mus musculus. Description: Antialzheimer activity in CD1 mouse assessed as reduction in amyloid beta 40 level at 30 mg/kg, ip at 6 hrs relative to vehicle-treated control. As to conditions: route intraperitoneal. The class given is functional. The arrangement: scale not given: the % may be the effect or the level left. In a few lines:
as §3

Series [18] in a line: Clearance in CD1 mouse at 1 mg/kg, iv. As to conditions: in vivo.
Series [19] in a line: Plasma concentration in CD1 mouse at 100 mg/kg, ip at 6 hrs. Format: ADME, organism-based. The arrangement: dose 100 mg/kg, route intraperitoneal. The method in brief:
as §3

In series [20] the test system is Mus musculus. Description: Antialzheimer activity in CD1 mouse assessed as reduction in amyloid beta 42 level at 100 mg/kg, ip at 6 hrs relative to vehicle-treated control. The class given is functional. The arrangement: scale not given: the % may be the effect or the level left. Conditions: route intraperitoneal. The method in brief: as §3
A short description of series [21]: Inhibition of gamma secretase in CHO-2B7 cells assessed as reduction in total amyloid beta level after 5 hrs by MSD ELISA. The class given is cell-based. As to conditions: Cricetulus griseus, CHO-2B7, 5 h.
Series [22] can be described thus: Drug uptake in CD1 mouse brain at 30 mg/kg, ip at 6 hrs. Format: ADME, organism-based. The arrangement: dose 30 mg/kg, route intraperitoneal. Conditions: read-out: Drug uptake. In a few lines:
as §3

Series [23] in a line: in vivo. As to conditions: CD1, mouse, po, 30 mg/kg. This is another data set of the same source.
A short description of series [24]: Volume of distribution in CD1 mouse at 1 mg/kg, iv. Conditions: in vivo.
Series [25] relates to Mus musculus. Description: Antialzheimer activity in CD1 mouse assessed as reduction in amyloid beta 40 level at 100 mg/kg, ip at 6 hrs relative to vehicle-treated control. Conditions: route intraperitoneal. The arrangement: scale not given: the % may be the effect or the level left. The class given is functional. In a few lines:
as §3

In series [26] the test system is Mus musculus. Description: Antialzheimer activity in CD1 mouse assessed as reduction in amyloid beta 38 level at 30 mg/kg, ip at 6 hrs relative to vehicle-treated control. The class given is functional. The arrangement: scale not given: the % may be the effect or the level left. As to conditions: route intraperitoneal. In a few lines:
as §3

Series [27] relates to CHO. Description: Modulation of gamma secretase in CHO cells expressing human APP assessed as amyloid beta (1 to 42) level at 3 uM after 6 hrs by LC/MS/MS analysis (reference value: 0.6 ng). Conditions: Cricetulus griseus. The class given is cell-based. In a few lines: as §2
Series [28] is described as follows: Half life in CD1 mouse at 1 mg/kg, iv. As to conditions: in vivo.
Series [29] is described as follows: Modulation of gamma secretase in CHO-2B7 cells assessed as reduction in amyloid beta 38 level after 5 hrs by MSD ELISA. Conditions: Cricetulus griseus, CHO-2B7, 5 h. The class given is cell-based.
For series [30], the system named is Mus musculus. Kind of series: Antialzheimer activity in CD1 mouse assessed as reduction in amyloid beta 38 level at 100 mg/kg, ip at 6 hrs relative to vehicle-treated control. The arrangement: scale not given: the % may be the effect or the level left. As to conditions: route intraperitoneal. The class given is functional. The method in brief: as §3
Series [31] is described as follows: Clearance in rat at 3 mg/kg, iv. The arrangement: dose 3 mg/kg, route intravenous. Format: ADME, organism-based. As to conditions: in vivo.
Series [32] can be described thus: Half life in rat at 3 mg/kg, iv. The arrangement: dose 3 mg/kg, route intravenous. As to conditions: in vivo. Format: ADME, organism-based.
Series [33] in a line: Ratio of drug uptake in brain to plasma in rat at 10 mg/kg, po at 6 hrs. The class given is ADME, organism-based. The arrangement: dose 10 mg/kg, route oral. Conditions: brain and plasma, read-out: BPR.
Series [34] is described as follows: Oral bioavailability in rat at 10 mg/kg. Format: ADME, organism-based. As to conditions: in vivo.
Series [35] is described as follows: Cmax in rat at 10 mg/kg, po. The class given is ADME, organism-based. The arrangement: dose 10 mg/kg, route oral. Conditions: in vivo.
Series [36] can be described thus: Volume of distribution in rat at 3 mg/kg, iv. The arrangement: dose 3 mg/kg, route intravenous. The class given is ADME, organism-based. Conditions: in vivo.
Series [37] in a line: Metabolic stability in human liver microsomes assessed as compound remaining at 1 uM at 60 mins by LC/MS/MS analysis in absence of NADPH. Format: ADME, Microsome. Conditions: liver microsomes, read-out: Stability. The method in brief: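 Human liver microsomes were run without NADPH as a qualitative read of susceptibility to enzymatic hydrolysis. The read-out was percent parent remaining at 60 min.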

`CC(C)[C@@H](OC(=O)N1CCC1)[C@H]1C[C@@H](C)[C@H]2[C@H](O1)[C@H](O)[C@@]1(C)[C@@H]3CC[C@H]4C(C)(C)[C@@H](OC(=O)N(C)C5CN(C)C5)CC[C@@]45C[C@@]35CC[C@]21C`: in the series with Liver microsomes, the Stability entry is reported as “Stable”. The Kp at 6 h in series [1] came to 3.1; in series [4], 0.04; in series [7] it was 0.035. The concentration at 6 h turned out to be 11 nM in series [2] and 274 nM in series [3]. Also, the IC50 in series [5] is 0.091 µM; in series [6], 5.4 µM.
Consider `CCO[C@@H]([C@H]1C[C@@H](C)[C@H]2[C@H](O1)[C@H](O)[C@@]1(C)[C@@H]3CC[C@H]4C(C)(C)[C@@H](O[C@H]5CN(CCOC)CCO5)CC[C@@]45C[C@@]35CC[C@]21C)C(C)(C)O`, for which the Cmax in the series “in vivo [8]” is 3600 nM. Also, the Stability result in the series with Liver microsomes is “Stable”. Besides, the Activity in the series on CHO [9] was determined as 6.2 ng; in the series on CHO [10] it was 58%; with CHO [11], 50%; in the series with CHO [13], 310%; in the series with Mus musculus [14] it was 7%; in the series with Mus musculus [17], 8%. In addition, the Activity in the series with Mus musculus [20] is listed as 46%; in the series on Mus musculus [25], 30%; in the series on Mus musculus [26], 4%; in the series on CHO [27], “Below limit of detection”; in the series with Mus musculus [30], 31%. Also, the concentration at 6 h in series [12] stood at 23000 nM; in series [2], 9 nM; in series [3], 35 nM; in series [15], 2200 nM; in series [19], 12000 nM; in [22] it was 1600 nM. The compound further had an inhibition with SUP-T1 of 0%. In addition, the values for the Kp at 6 h in series [4] and in [16] were 0.26 and 0.4, respectively. The clearance in series [18] was 4.83 mL/min/kg. The 50% inhibitory concentration (IC50) in series [5] stood at 0.27 µM; in series [21], 12 µM; in [6], 9.9 µM; in series [29] it was 0.38 µM. In the series “in vivo [23]”, this compound had a bioavailability of 19%. This compound gave a volume of distribution (Vd) in series [24] of 0.42 L/kg. The half-life in series [28] is 2.5 h.
The compound `C[C@@H]1C[C@H]([C@H](O)C(C)(C)O)O[C@H]2[C@H]1[C@@]1(C)CC[C@@]34C[C@@]35CC[C@H](O[C@H]3CN([C@H]6CCNC6=O)CCO3)C(C)(C)[C@@H]5CC[C@H]4[C@]1(C)[C@H]2O` gave a clearance in series [31] of 9.67 mL/min/kg. The same compound had a half-life in series [32] of 5 h. Further, the IC50 in series [5] was not below 20 µM. In addition, the Kp at 6 h in series [33] worked out at 0.09. Moreover, the bioavailability in series [34] is more than 100%. The same compound yielded a Cmax in series [35] of 2200 nM. Besides, the volume of distribution (Vd) in series [36] was 3.1 L/kg. In addition, the remaining at 1 h, 1 µM in [37] turned out to be 85%.
